Data: publication PMC11451940 (RSC Medicinal Chemistry, 2024)
Values after ≈ are worked out from the molar mass of the structure shown. Values joined by “and” are separate entries in the source; they are usually repeats but may differ in a detail not shown here. Equal entries are not always repeated. Where two headings read alike, the source gives them in different places.

Key:
[1] = tested on: PC-3 cells (prostate adenocarcinoma); test: MTT in vitro cytotoxicity, PC-3; assay type: cell-based, human; details: read-out: IC50 ± SD, PC-3
How it was run: (§1)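 MTT assay on ATCC human lines cultured per supplier instructions: A2780, A2780R, MCF-7, PC-3, A549, HOS and normal foetal fibroblast MRC-5. Exposure was 24 h for all lines; A2780 was also tested at 48 and 72 h. IC50 came from dose–response curves, given ± SD from triplicate experiments. Selectivity index = IC50(MRC-5)/IC50(A2780).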

[2] = tested on: HOS cells (bone osteosarcoma); test: MTT in vitro cytotoxicity, HOS; assay type: cell-based, human; details: read-out: IC50 ± SD, HOS
How it was run: as §1

[3] = tested on: MRC-5 cells (human foetal fibroblasts); test: MTT in vitro cytotoxicity, normal MRC-5; assay type: cell-based; details: for IC50: read-out: IC50 ± SD, MRC-5
How it was run: as §1

[4] = tested on: A549 cells (lung adenocarcinoma); test: MTT in vitro cytotoxicity, A549; assay type: cell-based, human; details: read-out: IC50 ± SD, A549
How it was run: as §1

[5] = tested on: MCF-7 cells (breast adenocarcinoma); test: MTT in vitro cytotoxicity, MCF-7; assay type: cell-based, human; details: read-out: IC50 ± SD, MCF-7
How it was run: as §1

[6] = tested on: A2780R cells (cisplatin-resistant ovarian carcinoma); test: MTT in vitro cytotoxicity, A2780R; assay type: cell-based, human; details: read-out: IC50 ± SD, A2780R
How it was run: as §1

[7] = tested on: A2780 cells (human ovarian carcinoma); test: MTT in vitro cytotoxicity, A2780; assay type: cell-based
How it was run: as §1

[8] = tested on: HeLa; details: 72 h of incubation; cited from earlier work
[9] = tested on: PC3; details: 72 h of incubation; cited from earlier work
[10] = tested on: HL60 cells; details: read-out: IC50 on HL60 cells; 48 h of incubation; cited from earlier work
[11] = tested on: 3T3; details: 72 h of incubation; cited from earlier work
[12] = read-out: IC50 ± SD, A2780, 72 h, 72 h incubation time, MTT

N.N.[Cl][Pt][Cl] [Cisplatin]
IC50 ([1]; 24 h of incubation, MTT): > 50 µM | IC50 ([2]; 24 h of incubation, MTT): > 50 µM | SI, selectivity index expressed as IC50(MRC-5)/IC50(A2780) ([3]; 24 h of incubation): 3.0 | SI, selectivity index expressed as IC50(MRC-5)/IC50(A2780) ([3]; 24 h of incubation, listed as cisplatin): ≈ 3 | IC50 ([3]; 24 h of incubation, MTT, normal cells): 46.1 ± 2.4 µM | IC50 ([4]; 24 h of incubation, MTT): > 50 µM | IC50 ([5]; 24 h of incubation, MTT): 37 ± 2.2 µM | IC50 ([6]; 24 h of incubation, MTT): 42.7 ± 3.8 µM | IC50 ([7]; read-out: IC50 ± SD, A2780, 48 h, 48 h incubation time, MTT): 6.5 ± 3.2 µM | IC50 [7, 12]: 3.7 ± 0.2 µM | IC50 ([7]; read-out: IC50 ± SD, A2780, 24 h of incubation, MTT): 15.2 µM and 15.4 µM

CC(C)=CCC1=C(O)C(=O)c2ccccc2C1=O [Lapachol, 2-hydroxy-3-(3-methylbut-2-en-1-yl)naphthalene-1,4-dione]
IC50 ([1]; Homo sapiens, PC-3, 24 h): > 50 µM | IC50 ([2]; Homo sapiens, HOS, 24 h): > 50 µM | IC50 on HeLa [8]: 19.04 µg/mL (≈ 78.6 µM) | IC50 ([3]; Homo sapiens, MRC5, 24 h): > 50 µM | IC50 on PC3 [9]: 20.51 µg/mL (≈ 84.7 µM) | IC50 ([4]; Homo sapiens, A549, 24 h): > 50 µM | IC50 [10]: 25 µM | IC50 ([5]; Homo sapiens, MCF7, 24 h): > 50 µM | IC50 on 3T3 [11]: 6.15 µg/mL (≈ 25.4 µM) | IC50 ([6]; Homo sapiens, 24 h): > 50 µM | IC50 ([7]; Homo sapiens, A2780, 24 h, read-out: IC50 ± SD, A2780, 24 h of incubation, MTT): > 50 µM | IC50 [7, 12]: 6.4 ± 0.8 µM
